Data: ChEMBL document CHEMBL4814011, “Discovery of a novel class of inhaled dual pharmacology muscarinic antagonist and β2 agonist (MABA) for the treatment of chronic obstructive pulmonary disease (COPD)” (Bioorg Med Chem Lett, 2021)
Calls of active or inactive are those of the source. No cut-off for these calls is given here.

Experiments:
Cavia porcellus [1] = organism: Cavia porcellus; assay: Activity at muscarinic M3 and adrenergic beta2 in guinea pig trachea assessed as time taken for compound action by MABA assay; type: tissue-based
[2] = (§1) Antagonist activity at muscarinic M3 receptor in guinea pig trachea assessed as inhibition of carbachol-induced contraction; type: tissue-based, Cavia porcellus
Method in brief: (§2)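 Isolated guinea pig tracheal tissue was contracted with the muscarinic agonist carbachol, and inhibition of contraction was scored. A parallel histamine (H1) challenge, opposed only by the β2 component, was used to estimate the β2 share.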

[3] = target: beta-2 adrenergic receptor (guinea pig); assay: Agonist activity at beta-2 adrenergic receptor in guinea pig trachea assessed as inhibition of histamine-induced contraction
[4] = target: Beta-2 adrenergic receptor (Homo sapiens, UniProt P07550); assay: Displacement of 125I-cyanopindolol from human adrenergic beta2 receptor
Method in brief: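 Radioligand binding on cloned human β2 adrenoceptor, with displacement of 125I-cyanopindolol.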

[5] = Protein binding in human plasma; type: ADME, cell-free; settings: for fraction unbound: read-out: PPB (converted)
[6] = Protein binding in rat plasma; type: ADME, cell-free; settings: for fraction unbound: read-out: PPB (converted)
[7] = target: Muscarinic acetylcholine receptor M3 (Homo sapiens, UniProt P20309); assay: Displacement of [3H]-N-methylscopolamine from human muscarinic M3 receptor
[8] = In vivo agonist activity at adrenergic beta2 receptor in guinea pig assessed as reduction in acetylcholine/histamine-induced bronchoconstriction at 1 mg/kg, IT(Intratracheal) measured after 1 hr by Konzett-Roessler methodology relative to control; type: functional; settings: Cavia porcellus, inhaled or nasal
[9] = In vivo agonist activity at adrenergic beta2 receptor in guinea pig assessed as reduction in acetylcholine/histamine-induced bronchoconstriction at 3 mg/kg, IT(Intratracheal) measured after 1 hr by Konzett-Roessler methodology relative to control; type: functional; settings: Cavia porcellus, inhaled or nasal
[10] = In vivo agonist activity at adrenergic beta2 receptor in guinea pig assessed as reduction in acetylcholine/histamine-induced bronchoconstriction at 1 mg/kg, IT(Intratracheal) measured after 24 hrs by Konzett-Roessler methodology relative to control; type: functional; settings: Cavia porcellus, inhaled or nasal
[11] = In vivo agonist activity at adrenergic beta2 receptor in guinea pig assessed as reduction in acetylcholine/histamine-induced bronchoconstriction at 3 mg/kg, IT(Intratracheal) measured after 24 hrs by Konzett-Roessler methodology relative to control; type: functional; settings: Cavia porcellus, inhaled or nasal
[12] = Protein binding in guinea pig plasma; type: ADME, cell-free, Cavia porcellus
Cavia porcellus [13] = organism: Cavia porcellus; assay: as §1; type: tissue-based; method in brief: as §2

Sequence of Muscarinic acetylcholine receptor M3 (P20309 whole entry): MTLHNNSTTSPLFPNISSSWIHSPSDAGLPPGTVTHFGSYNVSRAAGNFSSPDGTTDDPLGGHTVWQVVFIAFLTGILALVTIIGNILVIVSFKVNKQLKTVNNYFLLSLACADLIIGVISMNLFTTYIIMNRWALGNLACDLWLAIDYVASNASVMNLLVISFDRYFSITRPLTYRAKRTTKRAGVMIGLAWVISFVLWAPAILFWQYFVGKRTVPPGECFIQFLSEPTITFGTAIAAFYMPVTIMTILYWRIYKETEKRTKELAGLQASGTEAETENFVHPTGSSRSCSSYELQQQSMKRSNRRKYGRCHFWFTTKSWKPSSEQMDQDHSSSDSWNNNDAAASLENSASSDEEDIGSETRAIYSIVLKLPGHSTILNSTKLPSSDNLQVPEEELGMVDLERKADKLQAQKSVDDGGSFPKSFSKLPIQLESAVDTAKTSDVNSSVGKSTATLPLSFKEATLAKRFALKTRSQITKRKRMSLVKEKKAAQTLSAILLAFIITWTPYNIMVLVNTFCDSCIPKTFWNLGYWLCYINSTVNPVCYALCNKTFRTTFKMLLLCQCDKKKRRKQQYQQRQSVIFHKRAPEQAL
Sequence of Beta-2 adrenergic receptor (P07550 whole entry): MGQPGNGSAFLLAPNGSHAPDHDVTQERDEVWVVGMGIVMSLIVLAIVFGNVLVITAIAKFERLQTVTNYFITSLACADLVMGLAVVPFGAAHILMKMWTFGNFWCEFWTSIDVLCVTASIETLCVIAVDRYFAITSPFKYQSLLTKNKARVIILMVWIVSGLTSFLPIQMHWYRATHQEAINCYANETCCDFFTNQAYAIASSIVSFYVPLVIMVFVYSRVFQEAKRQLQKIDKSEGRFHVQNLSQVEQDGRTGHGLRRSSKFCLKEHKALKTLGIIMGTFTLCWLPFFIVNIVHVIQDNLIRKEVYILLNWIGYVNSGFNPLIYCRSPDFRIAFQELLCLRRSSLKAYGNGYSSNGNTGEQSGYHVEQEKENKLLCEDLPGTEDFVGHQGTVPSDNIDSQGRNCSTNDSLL

Row | SMILES | TIME (Cavia porcellus [1]) | pIC50 [2] | pIC50 [3] | Ki [4] | Ki [7] | TIME (Cavia porcellus [1]; filed as modulator) | also measured
1 | CCN(CCCNC[C@H](O)c1ccc(O)c2[nH]c(=O)ccc12)C(=O)c1ccc(COc2cccc(-c3ccc([C@@H](NC(=O)O[C@H]4CN5CCC4CC5)c4ccccc4)cc3)c2)cc1 | > 3.75 h | 9.5 | 9.5 | 0.0501 nM | 0.251 nM | – | fraction unbound [5]: 0.04; fraction unbound [6]: 0.06
2 | O=C(NC(c1ccccc1)c1ccc(OCCCCCCCCCNC[C@H](O)c2ccc(O)c3[nH]c(=O)ccc23)cc1)O[C@H]1CN2CCC1CC2 (stereo partly specified) | > 4.5 h | 8.3 | 7.3 | 0.251 nM | 10 nM | – | –
3 | O=C(NC(c1ccccc1)c1cccc(OCCCCCCCCCNC[C@H](O)c2ccc(O)c3[nH]c(=O)ccc23)c1)O[C@H]1CN2CCC1CC2 (stereo partly specified) | > 4.5 h | 7.5 | 7.3 | 0.2 nM | 0.251 nM | – | –
4 | O=C(NC(c1ccccc1)c1cccc(OCCCCCNC[C@H](O)c2ccc(O)c3[nH]c(=O)ccc23)c1)O[C@H]1CN2CCC1CC2 (stereo partly specified) | – | 8.5 | 9 | 0.0251 nM | 0.398 nM | < 0.75 h | –
5 | O=C(NC(c1ccccc1)c1cccc(OCCCCCCNC[C@H](O)c2ccc(O)c3[nH]c(=O)ccc23)c1)O[C@H]1CN2CCC1CC2 (stereo partly specified) | – | 9.9 | 9.8 | 0.0158 nM | 0.316 nM | < 2.25 h | –
6 | O=C(NC(c1ccccc1)c1cccc(OCCCCCCCNC[C@H](O)c2ccc(O)c3[nH]c(=O)ccc23)c1)O[C@H]1CN2CCC1CC2 (stereo partly specified) | – | 9.3 | 8.1 | 0.1 nM | 0.398 nM | < 1.5 h | –
7 | O=C(N[C@@H](c1ccccc1)c1ccc(-c2cccc(OCc3ccc(C(=O)NCCCNC[C@H](O)c4ccc(O)c5[nH]c(=O)ccc45)cc3)c2)cc1)O[C@H]1CN2CCC1CC2 | > 4.5 h | 9.7 | 9.8 | 0.0126 nM | 0.1 nM | – | fraction unbound [5]: 0.05; fraction unbound [6]: 0.05
8 | O=C(NC(c1ccccc1)c1cccc(OCCCCCCCCNC[C@H](O)c2ccc(O)c3[nH]c(=O)ccc23)c1)O[C@H]1CN2CCC1CC2 (stereo partly specified) | – | 8.7 | 7.8 | 0.2 nM | 0.158 nM | < 1.5 h | –
9 | O=C(N[C@@H](c1ccccc1)c1cccc(OCc2ccc(CCNC[C@H](O)c3ccc(O)c4[nH]c(=O)ccc34)cc2)c1)O[C@H]1CN2CCC1CC2 | > 4.5 h | 9.3 | 9.1 | – | – | – | inhibition in vivo at 1 mg/kg [8]: 20%; inhibition in vivo at 3 mg/kg [9]: 67%; PPB [5]: 98%; inhibition in vivo at 1 mg/kg [10]: 42%; PPB [6]: 98%; inhibition in vivo at 3 mg/kg [11]: 35%; PPB [12]: 99%
10 | O=C(N[C@@H](c1ccccc1)c1cccc(OCCCCCCNC[C@H](O)c2ccc(O)c3[nH]c(=O)ccc23)c1)O[C@H]1CN2CCC1CC2 | – | – | – | 0.501 nM | 0.126 nM | – | pIC50 (Cavia porcellus [13]): inactive
11 | O=C(N[C@H](c1ccccc1)c1cccc(OCCCCCCNC[C@H](O)c2ccc(O)c3[nH]c(=O)ccc23)c1)O[C@H]1CN2CCC1CC2 | – | – | – | 0.0398 nM | 3.98 nM | – | pIC50 (Cavia porcellus [13]): inactive
12 | O=C(N[C@@H](c1ccccc1)c1ccc(-c2cccc(OCc3ccc(C(=O)N(CCCNC[C@H](O)c4ccc(O)c5[nH]c(=O)ccc45)Cc4ccccc4)cc3)c2)cc1)O[C@H]1CN2CCC1CC2 | > 3 h | 8.7 | 9 | 0.1 nM | 0.126 nM | – | inhibition in vivo at 1 mg/kg [8]: 27%; inhibition in vivo at 3 mg/kg [9]: 63%; fraction unbound [5]: < 0.01; fraction unbound [6]: 0.03; inhibition in vivo at 3 mg/kg [11]: 20%
13 | O=C(NC(c1ccccc1)c1ccccc1)O[C@H]1CN2CCC1CC2 | – | – | – | – | 1.26 nM | – | –
